Data from ChEMBL document CHEMBL1828531, “Pyrazol-3-propanoic acid derivatives as novel inhibitors of leukotriene biosynthesis in human neutrophils” (Eur J Med Chem, 2011).

What was measured:
[1] = molecular target: T1, Polyunsaturated fatty acid 5-lipoxygenase (Homo sapiens) (UniProt P09917); assay: Inhibition of 5-Lipoxygenase in arachidonic acid-stimulated human neutrophils assessed as residual activity at 10 uM after 15 mins by HPLC analysis in presence of A23187
T1 sequence (whole entry): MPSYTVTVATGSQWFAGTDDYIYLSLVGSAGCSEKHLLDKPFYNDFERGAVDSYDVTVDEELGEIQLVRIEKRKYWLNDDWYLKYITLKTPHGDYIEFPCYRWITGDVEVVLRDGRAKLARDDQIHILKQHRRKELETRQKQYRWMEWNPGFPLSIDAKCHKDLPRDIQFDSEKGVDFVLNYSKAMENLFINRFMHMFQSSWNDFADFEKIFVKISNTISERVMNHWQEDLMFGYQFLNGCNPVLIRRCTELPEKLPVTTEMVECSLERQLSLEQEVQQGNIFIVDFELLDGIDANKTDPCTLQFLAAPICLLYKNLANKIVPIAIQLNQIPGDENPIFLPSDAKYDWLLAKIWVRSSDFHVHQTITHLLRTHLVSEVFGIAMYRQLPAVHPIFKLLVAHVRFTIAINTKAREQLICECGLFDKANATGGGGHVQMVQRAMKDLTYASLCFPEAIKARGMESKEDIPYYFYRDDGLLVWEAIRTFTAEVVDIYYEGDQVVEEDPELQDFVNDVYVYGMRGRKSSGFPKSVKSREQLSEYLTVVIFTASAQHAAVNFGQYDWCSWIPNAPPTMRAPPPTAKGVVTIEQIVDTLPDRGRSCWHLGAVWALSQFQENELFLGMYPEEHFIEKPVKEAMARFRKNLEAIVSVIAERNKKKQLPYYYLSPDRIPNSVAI
Method in brief: (§1)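 Human neutrophils, 5 × 10^6/mL in PBS/glucose/1 mM CaCl2, preincubated 15 min at RT, then 2.5 µM A23187 plus 20 µM AA for 10 min at 37 °C. Methanol stop, PGB1 internal standard, HPLC of LTB4, its all-trans isomers and 5-H(p)ETE. Residual % versus 0.3% DMSO vehicle, mean ± SEM, n = 3–5. IC50 by linear interpolation from 4–5 concentrations.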

[2] = molecular target: T2, Polyunsaturated fatty acid 5-lipoxygenase (Homo sapiens, UniProt P09917); assay: Inhibition of 5-Lipoxygenase in arachidonic acid-stimulated human neutrophils after 15 mins by HPLC analysis in presence of A23187; method in brief: as §1
T2 sequence (P09917 whole entry): T1 sequence (whole entry)

[3] = molecular target: T1, Polyunsaturated fatty acid 5-lipoxygenase (Homo sapiens); assay: Inhibition of recombinant human 5-Lipoxygenase expressed in Escherichia coli lysate assessed as residual activity at 10 uM after 10 mins by HPLC analysis
Method in brief: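 Human 5-LO expressed at 30 °C in E. coli MV1190 (pT3-5LO); lysate 40,000 g supernatant in PBS pH 7.4 with 1 mM EDTA. Preincubated with compound 10 min at 4 °C, warmed 30 s at 37 °C. Started with 2 mM CaCl2 plus 20 µM AA, 10 min at 37 °C. Methanol stop, HPLC. Residual % versus 0.3% DMSO vehicle, n = 3–5.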

Activity [1] [%]	IC50 [2] [µM]	Activity [3] [%]	Structure (SMILES)
43.9	8	138	CC(C)(C)c1ccc(CN2CCN(C(=O)CCc3cc(-c4ccc(C(F)(F)F)cc4)n(-c4ccc(Cl)cc4)n3)CC2)cc1
86	–	106	Cc1ccc(-c2cc(CCC(=O)N3CCN(CC4CCCO4)CC3)nn2-c2ccc(Cl)nn2)cc1 (stereo unspecified)
90.1	–	86.5	CCCCCCCOc1ccc(OC(=O)CCc2cc(-c3ccc(F)cc3)n(-c3ccc(Cl)nn3)n2)cc1
86.5	–	95	Cc1ccc(-c2cc(CCC(=O)Oc3ccc(Oc4ccc(C(F)(F)F)cc4)cc3)nn2-c2ccc(Cl)nn2)cc1
96.3	–	93.6	CCS(=O)(=O)N1CCN(C(=O)CCc2cc(-c3ccc(C)cc3)n(-c3ccc(Cl)nn3)n2)CC1
77.2	–	92	O=C(CCc1cc(-c2ccc(C(F)(F)F)cc2)n(-c2ccc(Cl)nn2)n1)Oc1ccc(C2CCCC2)cc1
111	–	71.7	O=C(CCc1cc(-c2ccc(F)cc2)n(-c2ccc(Cl)nn2)n1)Oc1ccc(-n2ccnc2)cc1
12.7	2.9	109	CC(C)(C)c1ccc(CN2CCN(C(=O)CCc3cc(-c4ccc(C(F)(F)F)cc4)n(-c4ccccc4)n3)CC2)cc1
13.2	2.6	143	CC(C)(C)c1ccc(CN2CCN(C(=O)CCc3cc(-c4ccc(F)cc4)n(-c4ccc(Cl)cc4)n3)CC2)cc1
44.5	3	87.3	CC(C)(C)c1ccc(CN2CCN(C(=O)CCc3cc(-c4ccc(C(F)(F)F)cc4)n(-c4ccc5ccccc5n4)n3)CC2)cc1
17.4	2.9	88.9	CC(C)(C)c1ccc(CN2CCN(C(=O)CCc3cc(-c4ccc(C(F)(F)F)cc4)n(-c4ccc(Cl)nn4)n3)CC2)cc1
88.3	–	91.6	COc1ccc(NC(=O)CCc2cc(-c3ccc(F)cc3)n(-c3ccc(Cl)nn3)n2)cc1
3.7	2.5	78.5	CC(C)(C)c1ccc(CN2CCN(C(=O)CCc3cc(-c4ccc(F)cc4)n(-c4ccccc4)n3)CC2)cc1
27.1	3.3	86.1	COc1ccc(-n2nc(CCC(=O)N3CCN(Cc4ccc(C(C)(C)C)cc4)CC3)cc2-c2ccc(C)cc2)nn1
95	–	90.8	O=C(CCc1cc(-c2ccc(F)cc2)n(-c2ccc(Cl)nn2)n1)N1CCN(C(=O)C2CCCO2)CC1 (stereo unspecified)
36.2	8	56.1	COc1ccc(-n2nc(CCC(=O)N3CCN(Cc4ccc(C(C)(C)C)cc4)CC3)cc2-c2ccc(C(F)(F)F)cc2)nn1
94.1	–	90.8	O=C(CCc1cc(-c2ccc(C(F)(F)F)cc2)n(-c2ccc(Cl)nn2)n1)Oc1ccc(-n2cccc2)cc1
90.8	–	83.4	O=C(CCc1cc(-c2ccc(F)cc2)n(-c2ccc(Cl)nn2)n1)Oc1ccc(-c2ccsc2)cc1
104	–	103	NC(=O)C1CCN(C(=O)CCc2cc(-c3ccc(C(F)(F)F)cc3)n(-c3ccc(Cl)nn3)n2)CC1
27.7	2.9	111	Cc1ccc(-c2cc(CCC(=O)N3CCN(Cc4ccc(C(C)(C)C)cc4)CC3)nn2-c2ccc(Cl)cc2)cc1
10.4	2.8	114	CC(C)(C)c1ccc(CN2CCN(C(=O)CCc3cc(-c4ccc(F)cc4)n(-c4ccc5ccccc5n4)n3)CC2)cc1
50.1	> 10	69.2	COc1ccc(-n2nc(CCC(=O)N3CCN(Cc4ccc(C(C)(C)C)cc4)CC3)cc2-c2ccc(F)cc2)nn1
14.6	2.8	107	Cc1ccc(-c2cc(CCC(=O)N3CCN(Cc4ccc(C(C)(C)C)cc4)CC3)nn2-c2ccc(Cl)nn2)cc1
70.5	–	116	Cc1ccc(-c2cc(CCC(=O)Oc3ccc(OC(F)(F)F)cc3)nn2-c2ccc(Cl)nn2)cc1
67.3	–	92.7	CC(C)(C)c1ccc(OC(=O)CCc2cc(-c3ccc(F)cc3)n(-c3ccc(Cl)nn3)n2)cc1
81.8	–	126	O=C(CCc1cc(-c2ccc(C(F)(F)F)cc2)n(-c2ccc(Cl)nn2)n1)N1CCN(C(=O)c2ccco2)CC1
106	–	90	Cc1ccc(-c2cc(CCC(=O)Nc3ccc(N4CCOCC4)nc3)nn2-c2ccc(Cl)nn2)cc1
